# Experimental data as given in ChEMBL document CHEMBL1121809, “Cyclic guanidines. 14. Imidazo[1,2-a]thienopyrimidin-2-one derivatives as blood platelet aggregation inhibitors” (J Med Chem, 1981).
# Key:
# Assay type in all cases: functional
# Rattus norvegicus [1] = test: Ex vivo inhibition of collagen-induced blood platelet aggregation in rat was measured 2 hr after administration of vehical alone
# Procedure, shortened: (§1)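 Overnight-fasted rats were dosed orally at (50 mg/10 mL)/kg in 0.5% Tween 80; controls got vehicle at 10 mL/kg. PRP was made from carotid citrated blood 2 h later under pentobarbital. Collagen suspension (absorbance 0.270 at 420 nm) drove aggregation at 30 °C, 1100 rpm. Read-out was the initial maximal rate of absorbance fall (ΔA/min). Inhibition percent is versus controls; 5–7 rats, mean ± SD.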
# Rattus norvegicus [2] = test: (§2) Ex vivo inhibition of collagen-induced blood platelet aggregation in rat was measured 2 hr after oral administration of 50 mg/kg; design: scale not given here; procedure, shortened: as §1
# Rattus norvegicus [3] = organism: Rattus norvegicus; test: In vitro inhibition of collagen-induced blood platelet aggregation
# Procedure, shortened: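 Rat PRP (about 5 × 10⁵ platelets/μL) was preincubated with compound added in saline or MeOH. Aggregation was started with bovine tendon collagen suspension in Tris buffer (absorbance 0.270 at 420 nm; lag 2–3 min). Read at 30 °C, 1100 rpm, as initial maximal rate ΔA/min. EC50 is the concentration giving 50% inhibition.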
# Rattus norvegicus [4] = organism: Rattus norvegicus; test: In vitro inhibition of ADP-induced blood platelet aggregation
# Procedure, shortened: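 Rat carotid citrated blood was spun at 230g for 7 min to give PRP, adjusted with PPP to about 5 × 10⁵ platelets/μL. Compound in saline or MeOH was added before 10 μM ADP in Tris-HCl/NaCl pH 7.4 with CaCl₂. Aggregation was read at 30 °C, 1100 rpm, as maximal ΔA. EC50 is the concentration giving 50% inhibition.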
# Rattus norvegicus [5] = organism: Rattus norvegicus; test: Inhibition of collagen-induced blood platelet aggregation in rat after 24 hr
# Procedure, shortened: (§3)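 Fasted rats received one oral 50 mg/kg dose in 0.5% Tween 80, and PRP was prepared 3, 6 or 24 h later; vehicle controls were bled at 3 h. Collagen-induced aggregation was read as initial maximal rate ΔA/min at 30 °C. Percent inhibition is versus controls; 5–7 animals, mean ± SD.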
# Rattus norvegicus [6] = organism: Rattus norvegicus; test: Inhibition of collagen-induced blood platelet aggregation in rat after 6 hrs; procedure, shortened: as §3
# Rattus norvegicus [7] = organism: Rattus norvegicus; test: Inhibition of collagen-induced blood platelet aggregation in rat after 3 hrs; procedure, shortened: as §3
# Rattus norvegicus [8] = test: as §2; procedure, shortened: as §1
# Rattus norvegicus [9] = organism: Rattus norvegicus; test: Inhibition of ADP-induced blood platelet aggregation in rat after 3 hr
# Procedure, shortened: (§4)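 This is an ex vivo time course after a single oral 50 mg/kg dose in 0.5% Tween 80 to fasted rats, with PRP made at 3, 6 or 24 h; controls got vehicle 3 h before blood collection. ADP (10 μM) aggregation was read as extent ΔA at 30 °C. Percent inhibition is versus controls; 5–7 animals, mean ± SD.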
# Rattus norvegicus [10] = organism: Rattus norvegicus; test: Inhibition of ADP-induced blood platelet aggregation in rat after 6 hr; procedure, shortened: as §4
# Rattus norvegicus [11] = organism: Rattus norvegicus; test: Inhibition of ADP-induced blood platelet aggregation in rat after 24 hr; procedure, shortened: as §4
SMILES,Delta A/min (Rattus norvegicus [1]),Delta A/min (Rattus norvegicus [2]),EC50 (Rattus norvegicus [3]) [µM],EC50 (Rattus norvegicus [4]) [µM],Delta A/min (Rattus norvegicus [5]),Delta A/min (Rattus norvegicus [6]),Delta A/min (Rattus norvegicus [7]),Delta A/min (Rattus norvegicus [8]),Delta A/min (Rattus norvegicus [9]),Delta A/min (Rattus norvegicus [10]),Delta A/min (Rattus norvegicus [11])
CC(C)(C)C1CCc2c(sc3c2CN2CC(=O)NC2=N3)C1.Cl (stereo not given),0.117,4000,0.25,27,,,,,,,
Cc1sc2c(c1Cl)CN1C(=N2)NC(=O)C1C (stereo not given),,,0.9,150,,,,,,,
Cl.O=C1CN2C=c3c4c(sc3=NC2=N1)CCCC4,0.183,0.047 ΔA/min,84,250,0.185,0.195,0.068,,,,
O=C1CN2Cc3ccsc3N=C2N1,,,> 250,> 250,,,,,,,
Cc1sc2c(c1Cl)CN1CC(=O)NC1=N2.Cl,,,17,36,,,,0.28 ΔA/min,,,
CC1CCCc2c1sc1c2CN2C(=NC(=O)C2C)N1.Cl (stereo not given),0.183,0.047 ΔA/min,0.03,3,,,,,,,
Cc1cc2c(s1)NC1=NC(=O)CN1C2.Cl,,,35,125,,,,0.162 ΔA/min,,,
Cl.O=C1CN2Cc3c(sc4c3CCc3ccccc3-4)N=C2N1,0.207,0.191 ΔA/min,0.9,19,,,,,,,
CN1C(=O)CN2Cc3c(sc4c3CCCC4)N=C21,,,> 250,> 250,,,,,,,
Cl.O=C1CN2Cc3c(sc4c3CCC(O)C4)N=C2N1 (stereo not given),0.117,2000,0.1,2,,,,,,,
CCCCCc1sc2c(c1C)CN1CC(=O)NC1=N2.Cl,,,0.19,2,,,,0.002 ΔA/min,,,
Cl.Cl.O=C1CN2Cc3c(sc4c3CCN(Cc3ccccc3)C4)N=C2N1,0.186,121000,29,13.5,,,,,,,
Cc1sc2c(c1C)CN1C(=N2)NC(=O)C1C.Cl (stereo not given),0.183,0.076 ΔA/min,0.13,20,,,,,,,
CCCc1sc2c(c1C)CN1CC(=O)NC1=N2.Cl,,,0.08,0.58,0.242,0.213,0.09,0.09 ΔA/min,0.128,0.154,
Cl.O=C1CN2Cc3c(sc4ccccc34)N=C2N1,0.183,0.092 ΔA/min,0.15,5.3,,,,,,,
Cl.O=C1CN2Cc3c(sc4c3CCC(OCc3ccccc3)C4)N=C2N1 (stereo not given),0.117,42000,2.2,4.2,,,,,,,
Cc1cc2c(s1)CN1CC(=O)NC1=N2.Cl,0.228,0.217 ΔA/min,12,250,,,,,,,
Cc1c(Cl)sc2c1CN1CC(=O)NC1=N2.Cl,,,1.9,4.2,0.166,0.166,0.077,0.222 ΔA/min,0.106,0.121,0.122
O=C1CN2Cc3c(sc4c3COc3ccccc3-4)N=C2N1,,,1.6,34,,,,,,,
CC1CCCc2c1sc1c2CN2CC(=O)N=C2N1.Cl (stereo not given),,,0.18,0.53,0.116,0.036,0,0,0.053,0.079,0.118

SMILES,Delta A/min (Rattus norvegicus [1]),Delta A/min (Rattus norvegicus [2]),EC50 (Rattus norvegicus [3]) [µM],EC50 (Rattus norvegicus [4]) [µM],Delta A/min (Rattus norvegicus [5]),Delta A/min (Rattus norvegicus [6]),Delta A/min (Rattus norvegicus [7]),Delta A/min (Rattus norvegicus [8]),Delta A/min (Rattus norvegicus [9]),Delta A/min (Rattus norvegicus [10]),Delta A/min (Rattus norvegicus [11])
O=C1CN2Cc3c(sc4c3CCCC4Cc3ccccc3)N=C2N1 (stereo not given),,,4,160,,,,,,,
Cc1scc2c1CN1CC(=O)NC1=N2.Cl,0.29,0.198 ΔA/min,3.5,17,,,,,,,
Cl.O=C1CN2Cc3sccc3N=C2N1,0.308,0.256 ΔA/min,10,> 250,,,,,,,
Cl.O=C1CN2Cc3c(sc4c3CCSC4)N=C2N1,0.178,0,0.54,2,,,,,,,
CCOC(=O)N1CCc2c(sc3c2CN2CC(=O)NC2=N3)C1.Cl,0.171,115000,0.12,1.2,30000,0.072,120000,,,,
Cl.O=C1CN2Cc3c(sc4c3CCOC4)N=C2N1,0.171,113000,0.2,1.3,,,,,,,
Cc1csc2c1CN1CC(=O)NC1=N2.Cl,,,15,19,,,,0.188 ΔA/min,,,
CC1CCc2c(sc3c2CN2C(=N3)NC(=O)C2C)C1.Cl (stereo not given),0.207,152000,0.2,32,,,,,,,
O=C1CN2Cc3cscc3N=C2N1,,,90,> 250,,,,,,,
Cl.O=C1CN2Cc3c(sc4c3CCC4)N=C2N1,,,0.25,40,,,,0.072 ΔA/min,,,
CCCc1c(CC)sc2c1CN1CC(=O)NC1=N2.Cl,,,2.2,3,,,,0.008 ΔA/min,,,
CC1CCc2c(sc3c2CN2CC(=O)NC2=N3)C1.Cl (stereo not given),0.178,0,0.62,2,,,,,,,
Cc1cc2c(s1)N=C1NC(=O)C(C)N1C2 (stereo not given),,,10,230,,,,,,,
Cl.O=C1CN2Cc3c(-c4ccccc4)csc3NC2=N1,,,20,120,,,,0.198 ΔA/min,,,
Cl.O=C1CN2Cc3c(sc4c3CCCCC4)N=C2N1,,,0.17,18,,,,0.202 ΔA/min,,,
CCCCC1C(=O)NC2=Nc3sc4c(c3CN21)CCCC4 (stereo not given),,,> 250,> 250,,,,,,,
Cl.O=C1CN2Cc3c(sc4c3SCCC4)NC2=N1,0.171,0.125 ΔA/min,0.16,1.2,,,,,,,
Cc1sc2c(c1C)CN1CC(=O)NC1=N2.Cl,,,1,5,0.164,0.153,0.094,0.073 ΔA/min,0.173,0.168,0.168
CCC1C(=O)NC2=Nc3sc4c(c3CN21)CCCC4 (stereo not given),,,60,> 250,,,,,,,
